Reference: ChEMBL document CHEMBL4152379, “Discovery of Pyrrolidine Sulfonamides as Selective and Orally Bioavailable Antagonists of Transient Receptor Potential Vanilloid-4 (TRPV4)” (J Med Chem, 2018)
Converted amounts (≈) assume the structure as drawn.

Experiments:
[1] = Lipophilicity, log D of the compound by chromatography; assay type: physicochemical
[2] = target: Transient receptor potential cation channel subfamily M member 4 (Homo sapiens, UniProt Q8TD43); experiment: Inhibition of TRPM4 (unknown origin)
[3] = target: T1, Short transient receptor potential channel 3 (Homo sapiens, UniProt Q13507); experiment: Inhibition of TRPC3 (unknown origin)
T1 sequence (Q13507 whole entry): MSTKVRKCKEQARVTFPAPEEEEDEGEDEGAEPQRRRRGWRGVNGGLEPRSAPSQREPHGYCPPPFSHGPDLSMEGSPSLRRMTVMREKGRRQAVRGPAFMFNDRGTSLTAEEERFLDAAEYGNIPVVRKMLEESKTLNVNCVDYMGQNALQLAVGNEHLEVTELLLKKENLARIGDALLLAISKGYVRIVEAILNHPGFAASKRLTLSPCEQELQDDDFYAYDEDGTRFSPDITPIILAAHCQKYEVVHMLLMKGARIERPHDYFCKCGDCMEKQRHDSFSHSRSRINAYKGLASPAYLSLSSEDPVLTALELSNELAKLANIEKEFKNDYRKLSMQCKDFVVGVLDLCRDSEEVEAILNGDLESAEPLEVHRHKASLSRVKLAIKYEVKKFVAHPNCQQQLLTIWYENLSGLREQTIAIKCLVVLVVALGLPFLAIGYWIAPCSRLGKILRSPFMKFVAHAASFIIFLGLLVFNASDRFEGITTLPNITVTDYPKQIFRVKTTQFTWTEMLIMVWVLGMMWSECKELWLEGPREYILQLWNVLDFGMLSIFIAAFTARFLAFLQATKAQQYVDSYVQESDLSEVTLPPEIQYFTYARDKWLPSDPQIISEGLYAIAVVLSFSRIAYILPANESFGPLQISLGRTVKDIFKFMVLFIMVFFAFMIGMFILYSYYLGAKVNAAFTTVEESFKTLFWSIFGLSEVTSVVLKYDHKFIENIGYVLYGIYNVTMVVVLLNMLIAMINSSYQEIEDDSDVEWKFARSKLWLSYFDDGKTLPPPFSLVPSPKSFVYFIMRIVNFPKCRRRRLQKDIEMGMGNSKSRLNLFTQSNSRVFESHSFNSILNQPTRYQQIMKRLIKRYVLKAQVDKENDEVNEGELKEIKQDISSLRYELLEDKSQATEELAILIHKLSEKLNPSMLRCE

[4] = target: Transient receptor potential cation channel subfamily V member 4 (Homo sapiens, UniProt Q9HBA0); experiment: Antagonist activity at human TRPV4 expressed in BHK/AC9 or HEK MSR2 cells assessed as inhibition of GSK634775-induced Ca2+ flux pre-incubated for 10 mins before agonist addition by FLIPR assay
[5] = Fraction unbound in Sprague-Dawley rat plasma; assay type: ADME, cell-free
[6] = target: Transient receptor potential cation channel subfamily M member 2 (Homo sapiens, UniProt O94759); experiment: Inhibition of TRPM2 (unknown origin)
[7] = Clearance in iv dosed Sprague-Dawley rat; assay type: ADME, organism-based; settings: in vivo
Summary of the method: (§1)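 Male Sprague-Dawley rats with femoral vein, femoral artery and gastric catheters; noncrossover design, 2 rats per route; cassette dosing of up to five compounds. i.v. target 1 mg/kg in 5% DMSO/20% Cavitron (pH 4), infused over 30 min. Oral gastric bolus target 2 mg/kg in 5% DMSO/6% Cavitron (pH 4). Plasma sampled to 24 h and measured by HPLC−MS/MS. Noncompartmental analysis; F from dose-normalized AUC(0−∞) relative to mean i.v. AUC.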

[8] = Aqueous solubility of the compound; assay type: physicochemical; settings: buffer
[9] = target: Transient receptor potential cation channel subfamily V member 1 (Homo sapiens, UniProt Q8NER1); experiment: Inhibition of TRPV1 (unknown origin)
Rattus norvegicus = species: Rattus norvegicus; experiment: Unbound clearance in Sprague-Dawley rat; assay type: ADME, organism-based; settings: in vivo
[10] = Oral bioavailability in Sprague-Dawley rat; assay type: ADME, organism-based; settings: in vivo; summary of the method: as §1
[11] = MRT in iv dosed Sprague-Dawley rat; assay type: ADME, organism-based; settings: in vivo; summary of the method: as §1
[12] = target: T2, Short transient receptor potential channel 6 (Homo sapiens, UniProt Q9Y210); experiment: Inhibition of TRPC6 (unknown origin)
T2 sequence (Q9Y210 whole entry): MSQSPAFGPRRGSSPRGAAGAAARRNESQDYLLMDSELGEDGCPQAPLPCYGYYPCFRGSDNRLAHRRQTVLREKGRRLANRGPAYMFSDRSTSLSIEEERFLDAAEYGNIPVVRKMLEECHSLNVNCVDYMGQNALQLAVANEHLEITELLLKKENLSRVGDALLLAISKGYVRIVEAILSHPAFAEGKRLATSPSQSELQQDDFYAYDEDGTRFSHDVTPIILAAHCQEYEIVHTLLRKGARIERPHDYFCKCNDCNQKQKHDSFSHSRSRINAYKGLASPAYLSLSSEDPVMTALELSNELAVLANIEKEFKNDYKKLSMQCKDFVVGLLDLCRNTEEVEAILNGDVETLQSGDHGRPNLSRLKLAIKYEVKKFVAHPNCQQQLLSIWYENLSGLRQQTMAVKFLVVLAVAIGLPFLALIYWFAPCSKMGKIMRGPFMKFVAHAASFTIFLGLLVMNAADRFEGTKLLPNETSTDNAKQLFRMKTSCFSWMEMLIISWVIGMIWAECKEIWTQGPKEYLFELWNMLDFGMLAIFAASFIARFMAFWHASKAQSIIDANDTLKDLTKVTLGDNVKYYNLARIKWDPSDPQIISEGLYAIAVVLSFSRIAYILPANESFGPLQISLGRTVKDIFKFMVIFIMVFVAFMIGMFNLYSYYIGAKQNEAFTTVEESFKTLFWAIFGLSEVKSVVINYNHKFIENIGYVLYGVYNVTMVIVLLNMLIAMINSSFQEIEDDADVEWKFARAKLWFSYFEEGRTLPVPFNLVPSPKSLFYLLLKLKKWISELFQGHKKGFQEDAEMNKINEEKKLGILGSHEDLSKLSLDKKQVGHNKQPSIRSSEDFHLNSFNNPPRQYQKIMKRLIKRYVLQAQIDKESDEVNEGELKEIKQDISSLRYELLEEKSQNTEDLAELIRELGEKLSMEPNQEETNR

Transient receptor potential cation channel subfamily M member 4, sequence (Q8TD43 whole entry): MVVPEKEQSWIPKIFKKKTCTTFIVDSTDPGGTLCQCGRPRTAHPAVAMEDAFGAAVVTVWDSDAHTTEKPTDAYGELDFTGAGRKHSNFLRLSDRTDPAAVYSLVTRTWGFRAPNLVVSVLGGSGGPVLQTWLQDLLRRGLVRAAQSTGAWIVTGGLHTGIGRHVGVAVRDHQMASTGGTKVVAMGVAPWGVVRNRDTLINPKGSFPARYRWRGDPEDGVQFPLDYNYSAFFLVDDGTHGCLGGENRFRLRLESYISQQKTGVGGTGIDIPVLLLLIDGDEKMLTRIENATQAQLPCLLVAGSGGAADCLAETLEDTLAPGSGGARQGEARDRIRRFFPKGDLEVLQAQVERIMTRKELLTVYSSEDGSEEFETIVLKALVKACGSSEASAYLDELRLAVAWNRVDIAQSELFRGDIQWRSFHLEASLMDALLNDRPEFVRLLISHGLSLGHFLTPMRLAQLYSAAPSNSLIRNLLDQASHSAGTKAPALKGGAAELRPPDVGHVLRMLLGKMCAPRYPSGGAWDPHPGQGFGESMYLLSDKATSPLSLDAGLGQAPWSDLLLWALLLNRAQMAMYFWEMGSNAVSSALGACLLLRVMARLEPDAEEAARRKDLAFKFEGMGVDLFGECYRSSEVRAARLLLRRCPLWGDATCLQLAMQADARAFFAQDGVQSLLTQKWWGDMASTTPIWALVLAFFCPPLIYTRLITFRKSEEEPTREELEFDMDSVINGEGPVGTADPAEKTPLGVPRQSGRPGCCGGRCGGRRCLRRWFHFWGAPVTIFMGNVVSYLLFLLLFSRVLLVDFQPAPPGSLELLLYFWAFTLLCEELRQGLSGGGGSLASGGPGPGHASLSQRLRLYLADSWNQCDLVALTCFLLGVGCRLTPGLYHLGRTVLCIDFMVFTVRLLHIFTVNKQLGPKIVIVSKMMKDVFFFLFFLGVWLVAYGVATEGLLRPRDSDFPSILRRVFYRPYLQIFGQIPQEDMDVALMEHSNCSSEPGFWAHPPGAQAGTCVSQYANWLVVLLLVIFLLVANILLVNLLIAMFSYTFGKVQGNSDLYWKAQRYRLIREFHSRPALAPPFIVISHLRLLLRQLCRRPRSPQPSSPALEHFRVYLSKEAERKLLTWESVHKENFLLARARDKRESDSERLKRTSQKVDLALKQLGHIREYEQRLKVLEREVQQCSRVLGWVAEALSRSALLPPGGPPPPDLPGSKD
Transient receptor potential cation channel subfamily V member 4, sequence (Q9HBA0 whole entry): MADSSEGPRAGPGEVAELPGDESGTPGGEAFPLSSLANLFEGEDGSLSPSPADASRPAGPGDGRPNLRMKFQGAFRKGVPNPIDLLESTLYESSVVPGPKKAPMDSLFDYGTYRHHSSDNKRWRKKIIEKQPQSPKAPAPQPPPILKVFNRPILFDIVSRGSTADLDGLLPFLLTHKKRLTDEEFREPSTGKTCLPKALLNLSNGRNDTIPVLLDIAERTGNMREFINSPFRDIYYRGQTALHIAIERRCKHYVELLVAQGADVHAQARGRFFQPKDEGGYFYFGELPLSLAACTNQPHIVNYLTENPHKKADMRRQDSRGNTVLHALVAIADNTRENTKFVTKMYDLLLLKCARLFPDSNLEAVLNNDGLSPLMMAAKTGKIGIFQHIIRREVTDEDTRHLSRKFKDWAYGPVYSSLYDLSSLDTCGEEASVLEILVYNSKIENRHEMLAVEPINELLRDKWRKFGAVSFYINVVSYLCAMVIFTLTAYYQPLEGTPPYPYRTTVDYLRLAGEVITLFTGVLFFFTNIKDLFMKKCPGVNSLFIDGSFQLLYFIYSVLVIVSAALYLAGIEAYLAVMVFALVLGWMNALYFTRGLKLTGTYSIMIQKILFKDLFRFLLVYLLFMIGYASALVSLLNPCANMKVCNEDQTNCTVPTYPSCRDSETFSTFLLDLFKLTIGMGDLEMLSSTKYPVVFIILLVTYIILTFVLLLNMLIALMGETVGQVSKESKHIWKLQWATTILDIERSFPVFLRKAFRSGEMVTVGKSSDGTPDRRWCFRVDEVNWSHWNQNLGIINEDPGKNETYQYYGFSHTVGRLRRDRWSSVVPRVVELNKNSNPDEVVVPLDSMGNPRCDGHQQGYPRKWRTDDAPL
Transient receptor potential cation channel subfamily V member 1, sequence (Q8NER1 whole entry): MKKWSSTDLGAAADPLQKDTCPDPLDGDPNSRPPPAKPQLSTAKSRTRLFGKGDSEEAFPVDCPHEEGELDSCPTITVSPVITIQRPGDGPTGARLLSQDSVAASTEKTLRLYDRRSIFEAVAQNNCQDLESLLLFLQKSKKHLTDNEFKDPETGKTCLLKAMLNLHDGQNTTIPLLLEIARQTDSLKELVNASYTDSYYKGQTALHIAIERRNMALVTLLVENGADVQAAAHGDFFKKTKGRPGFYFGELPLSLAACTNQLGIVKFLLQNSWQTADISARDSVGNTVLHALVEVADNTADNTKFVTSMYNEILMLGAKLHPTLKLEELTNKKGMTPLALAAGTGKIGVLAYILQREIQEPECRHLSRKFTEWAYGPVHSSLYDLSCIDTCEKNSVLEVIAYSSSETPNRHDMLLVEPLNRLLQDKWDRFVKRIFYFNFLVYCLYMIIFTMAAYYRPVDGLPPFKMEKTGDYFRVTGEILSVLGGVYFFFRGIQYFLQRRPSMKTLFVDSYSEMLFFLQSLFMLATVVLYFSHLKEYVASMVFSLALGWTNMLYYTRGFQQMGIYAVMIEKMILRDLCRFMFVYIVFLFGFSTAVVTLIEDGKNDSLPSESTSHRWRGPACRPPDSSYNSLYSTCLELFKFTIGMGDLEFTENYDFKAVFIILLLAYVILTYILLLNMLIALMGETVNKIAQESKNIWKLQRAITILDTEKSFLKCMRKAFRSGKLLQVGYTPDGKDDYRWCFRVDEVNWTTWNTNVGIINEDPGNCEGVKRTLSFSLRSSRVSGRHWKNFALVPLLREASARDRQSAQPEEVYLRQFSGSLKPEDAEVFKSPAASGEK
Transient receptor potential cation channel subfamily M member 2, sequence (O94759 whole entry): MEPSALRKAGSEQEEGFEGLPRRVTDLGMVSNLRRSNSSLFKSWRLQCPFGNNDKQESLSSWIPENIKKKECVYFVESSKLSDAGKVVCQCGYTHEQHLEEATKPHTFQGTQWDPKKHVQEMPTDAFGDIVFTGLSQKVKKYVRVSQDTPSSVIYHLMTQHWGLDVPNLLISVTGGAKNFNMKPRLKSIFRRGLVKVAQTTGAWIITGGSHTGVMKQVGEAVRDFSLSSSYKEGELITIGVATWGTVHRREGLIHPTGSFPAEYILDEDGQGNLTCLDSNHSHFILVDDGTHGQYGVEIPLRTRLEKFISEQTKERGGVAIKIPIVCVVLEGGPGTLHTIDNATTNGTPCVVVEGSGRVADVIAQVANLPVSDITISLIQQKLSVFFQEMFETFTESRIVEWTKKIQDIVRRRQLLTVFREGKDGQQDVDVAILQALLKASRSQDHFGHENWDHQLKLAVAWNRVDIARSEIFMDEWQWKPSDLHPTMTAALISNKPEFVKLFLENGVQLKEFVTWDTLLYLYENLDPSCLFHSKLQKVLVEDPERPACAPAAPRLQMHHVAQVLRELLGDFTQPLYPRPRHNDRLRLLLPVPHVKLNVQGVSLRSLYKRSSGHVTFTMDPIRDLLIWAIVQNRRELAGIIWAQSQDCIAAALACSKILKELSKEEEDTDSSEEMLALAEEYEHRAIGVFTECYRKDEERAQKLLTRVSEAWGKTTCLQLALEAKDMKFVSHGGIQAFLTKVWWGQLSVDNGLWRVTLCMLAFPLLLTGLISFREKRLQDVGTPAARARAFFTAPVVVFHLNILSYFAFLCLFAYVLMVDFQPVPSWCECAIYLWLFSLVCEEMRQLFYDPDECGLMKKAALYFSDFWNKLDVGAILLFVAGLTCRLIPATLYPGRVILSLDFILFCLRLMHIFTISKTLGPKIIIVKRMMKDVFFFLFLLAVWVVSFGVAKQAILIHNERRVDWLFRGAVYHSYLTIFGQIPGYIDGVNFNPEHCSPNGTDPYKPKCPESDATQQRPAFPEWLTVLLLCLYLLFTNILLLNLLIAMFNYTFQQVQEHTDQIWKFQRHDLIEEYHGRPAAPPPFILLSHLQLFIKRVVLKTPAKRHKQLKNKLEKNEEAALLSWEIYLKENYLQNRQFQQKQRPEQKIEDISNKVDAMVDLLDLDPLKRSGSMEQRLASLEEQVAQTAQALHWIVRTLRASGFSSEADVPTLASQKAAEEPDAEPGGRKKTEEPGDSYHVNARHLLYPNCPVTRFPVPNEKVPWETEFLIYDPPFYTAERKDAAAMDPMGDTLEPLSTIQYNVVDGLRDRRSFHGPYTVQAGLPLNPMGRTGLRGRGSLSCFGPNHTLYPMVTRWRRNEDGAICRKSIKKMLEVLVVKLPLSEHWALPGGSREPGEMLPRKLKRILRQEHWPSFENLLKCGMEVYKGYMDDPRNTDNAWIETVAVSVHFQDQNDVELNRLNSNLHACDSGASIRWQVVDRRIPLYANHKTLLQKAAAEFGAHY

`N#Cc1ccc(O[C@H]2CN(S(=O)(=O)c3ccc(Cl)cc3Cl)C[C@@]2(O)CO)cc1F` showed a chromatographic logD [1] of 4.6, an IC50 [2] of over 10 µM and an IC50 [3] of over 10 µM. For the same compound, the IC50 [4] was 0.0025 µM, the fraction unbound [5] was 0.059 and the IC50 [6] was over 10 µM. The clearance [7] was 3.48 L/h/kg, the solubility [8] was 360 µM (≈ 166 µg/mL) and the IC50 [9] was over 10 µM. The CL free (Rattus norvegicus) was 58 L/h/kg, the bioavailability [10] was 35% and the MRT [11] was 54 min. For the same compound, the IC50 [12] was over 10 µM.
